Activity calls are given as the source filed them. The calls are words filed in the database; no cut-off is given here. *1 amine or outer side, *2 acyl side, *3 side chain or, on linkers, in order; H or OH if unused. Where a SMILES comes first, the peptide text is derived from it. The star is where a group is joined. X1 = O=c1cc(N2CCOCC2)oc2c(-c3ccc(CO*)cc3)cccc12; Morpholide = C1CN(*)CCO1; CO = O=C([*:1])[*:2]
How the values were obtained:
C4-2 [1] = test: Inhibition of PI3 kinase in human C4-2 cells assessed as reduction of p-Akt T308 level after 30 mins by Western blotting; assay type: cell-based
BT-549 [2] = test: Inhibition of PI3 kinase in human BT549 cells assessed as reduction of p-Akt T308 level after 30 mins by Western blotting; assay type: cell-based
BT-549 [3] = test: Inhibition of PI3 kinase in human BT549 cells assessed as complete reduction of p-Akt T308 level at 30 µM after 30 mins by Western blotting; assay type: cell-based
C4-2 [4] = test: Inhibition of PI3 kinase in human C4-2 cells assessed as complete reduction of p-Akt T308 level at 30 µM after 30 mins by Western blotting; assay type: cell-based
BT-549 [5] = test: Inhibition of PI3 kinase in human BT549 cells exposed to BT549 cells conditioned medium pre-incubated with compound for 6 hrs assessed as reduction of p-Akt T308 level by Western blotting; assay type: cell-based
Method in brief: (§1)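 Compound incubated 6 h at 37 °C, 5% CO2 in serum-free medium on C4-2 or BT-549 cells; medium then transferred to BT-549 cells for 3 h, PBS control; p-Akt T308 by Western blot.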

C4-2 [6] = test: Inhibition of PI3 kinase in human C4-2 cells assessed as reduction of p-Akt T308 level after 3 hrs by Western blotting; assay type: cell-based
C4-2 [7] = test: Inhibition of PI3 kinase in human C4-2 cells assessed as reduction of p-Akt T308 level at 30 uM by Western blotting; assay type: cell-based; conditions: TDE = time-dependent effect
BT-549 [8] = test: Inhibition of PI3 kinase in human BT549 cells exposed to 10 uM compound pre-incubated with 0.5 to 10^4 ng/mL PSA for 6 hrs assessed as reduction of p-Akt T308 levels after 30 mins by Western blotting; assay type: cell-based
Method in brief: (§2)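 Compound pre-incubated 6 h at 37 °C in 50 mM Tris-HCl, 0.1 M NaCl, pH 7.8 with purified active human semen PSA (0–104 ng/mL), then added to BT-549 cells for 30 min, DMSO control; p-Akt T308 Western blot, three independent experiments.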

BT-549 [9] = test: Inhibition of PI3 kinase in human BT549 cells assessed as reduction of p-Akt T308 level after 3 hrs by Western blotting; assay type: cell-based
Method in brief: (§3)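 Cells at ~80% confluence (48 h after seeding 4×10^5 per 6 cm dish), kept serum-free (LNCaP in T-Medium with 2.5% FBS; U-87 MG in DMEM) and dosed over a concentration range for 3 h, PBS control; p-Akt T308 by Western blot, three independent experiments.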

U-87 = test: Inhibition of PI3 kinase in human U-87 cells assessed as reduction of p-Akt T308 level after 3 hrs by Western blotting; assay type: cell-based; method in brief: as §3
[10] = Prodrug activation in medium conditioned with human C4-2 cells assessed as concentration of 4-(2-morpholino-4-oxo-4H-chromen-8-yl) benzyl-2-amino-4-methylpentanoate at 30 uM from 30 mins to 6 hrs by LC-ESI-MS analysis; assay type: cell-based; conditions: c4-2, 30 µM
Method in brief: (§4)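 Serum-free C4-2 or BT-549 cultures given compound, PBS control; media sampled at 30 min, 3 and 6 h. Released drug quantified by C18 UHPLC (water/methanol, 0.1% formic acid gradient) with positive ESI high-resolution Orbitrap MS at mass 496.2569, against standard curve; means ± SEM, n=3.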

BT-549 [11] = test: Inhibition of PI3 kinase in human BT549 cells exposed to 10 uM compound pre-incubated in absence of PSA for 6 hrs assessed as reduction of p-Akt T308 levels after 30 mins by Western blotting; assay type: cell-based; method in brief: as §2
C4-2 [12] = test: Inhibition of PI3 kinase in human C4-2 cells expressing Luc-BAD assessed as reduction of p-Akt T308 level after 3 hrs by Western blotting; assay type: cell-based
Method in brief: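 Serum-free C4-2LucBAD cells (18 h starvation, RPMI 1640 base) dosed over a concentration range for 3 h, PBS control; p-Akt T308 immunoblot of lysates.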

LNCaP C4-2 [13] = test: Induction of apoptosis in human C4-2 cells expressing Luc-BAD assessed as increase in cleavage of PARP at 3 to 50 uM after 6 hrs by Western blotting; assay type: functional, cell-based
Method in brief: (§5)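 C4-2LucBAD cells seeded 4×10^5 per 6 cm dish, grown 48 h in RPMI 1640/10% FBS to ~80% confluence, then serum-free 18 h; treated 6 h (DMSO control). Caspase 3 fluorescence read every 15 min for 1 h, arbitrary units, means ± SEM, n=2; cleaved PARP (89 kDa) by Western blot of same samples.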

LNCaP C4-2 [14] = test: Induction of apoptosis in human C4-2 cells expressing Luc-BAD assessed as increase in caspase activity at 3 to 50 uM after 6 hrs by Caspase 3 assay; assay type: functional, cell-based; method in brief: as §5
[15] = Prodrug activation in medium conditioned with human BT549 cells assessed as concentration of 4-(2-morpholino-4-oxo-4H-chromen-8-yl) benzyl-2-amino-4-methylpentanoate at 30 uM from 30 mins to 6 hrs by LC-ESI-MS analysis; assay type: cell-based; conditions: bt-549, 30 µM; method in brief: as §4
BT-549 [16] = test: Inhibition of PI3 kinase in human BT549 cells exposed to C4-2 cells conditioned medium pre-incubated with compound for 6 hrs assessed as reduction of p-Akt T308 level by Western blotting; assay type: cell-based; method in brief: as §1
LNCaP = test: Inhibition of PI3 kinase in human LNCaP cells assessed as reduction of p-Akt T308 level after 3 hrs by Western blotting; assay type: cell-based; method in brief: as §3
BT-549 [17] = test: Inhibition of PI3 kinase in human BT549 cells assessed as reduction of p-Akt T308 level at 30 uM after 30 mins to 6 hrs by Western blotting; assay type: cell-based
Method in brief: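 Serum-free BT-549 cells (RPMI 1640, 10% FBS, insulin during growth) exposed from 30 min to 6 h, PBS control; p-Akt T308 Western blot of cleared lysates, representative of three independent experiments.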

SMILES | inhibition (C4-2 [1]) | inhibition (BT-549 [2]) | inhibition (BT-549 [3]) | inhibition (C4-2 [4]) | inhibition (BT-549 [5]) | inhibition (C4-2 [6]) | inhibition (C4-2 [7]) | inhibition (BT-549 [8]) | inhibition (BT-549 [9]) | inhibition (U-87) | Drug metabolism [10] | inhibition (BT-549 [11]) | inhibition (C4-2 [12]) | Activity (LNCaP C4-2 [13]) | Activity (LNCaP C4-2 [14]) | Drug metabolism [15] | inhibition (BT-549 [16]) | inhibition (LNCaP) | inhibition (BT-549 [17])
CC(C)C[C@H](N)C(=O)OCc1ccc(-c2cccc3c(=O)cc(N4CCOCC4)oc23)cc1 | Dose-dependent effect | Dose-dependent effect | Active | Active |  |  |  |  |  |  |  |  |  |  |  |  |  |  | 
CC(C)C[C@H](NC(=O)[C@H](CCCCN)NC(=O)[C@H](CO)NC(=O)[C@H](CO)NC(=O)[C@H](Cc1cnc[nH]1)NC(=O)[C@H](CCC(=O)O)NC(=O)[C@H](CC(C)C)NC(=O)N1CCOCC1)C(=O)N[C@@H](CCC(N)=O)C(=O)N[C@@H](CC(C)C)C(=O)OCc1ccc(-c2cccc3c(=O)cc(N4CCOCC4)oc23)cc1 ({Morpholide-CO}-LEHSSKLQL-X1) |  |  |  |  | inactive | Dose-dependent effect | tde | Active | inactive | inactive | Active | inactive | Dose-dependent effect | Active | Active | Not Active | Active | Dose-dependent effect | inactive
